Like-named read-outs stand apart in the source and are kept apart here.
Tests used:
[1] = target: T1, recombinant PLD2 (Homo sapiens, UniProt O14939); experiment: Lipase assay of recombinant PLD2 with increasing concentrations of PIP2; type: biochemical; details: 300 nM inhibitor, fixed PC8
How it was run: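 Baculovirus-expressed, TALON-enriched full-length PLD2 was left untreated or treated with 300 nM inhibitor. It was then run in the lipase assay with increasing PIP2 concentrations and a fixed concentration of PC8 substrate. Activity was read as radiolabelled phosphatidylbutanol, co-migrating with PBut standards, by scintillation counting.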

[2] = tested on: PLD2 mutants; experiment: Lipase activity of PLD2 mutants overexpressed in COS7 cells; type: biochemical
How it was run: (§1)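 COS-7 cells in DMEM/10% FBS were transfected at 60% confluence with 1–6 μg plasmid (PLD2 mutants) using Lipofectamine/Plus, with 3 h exposure and 48 h expression. Lysates were treated with 300 nM test compound for 25 min. The lipase assay ran 20 min at 30 °C with shaking and was stopped with ice-cold chloroform/methanol (1:2). Lipids were separated by TLC, and [3H]-phosphatidylbutanol was quantified by scintillation counting.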

[3] = target: PLD2 mutants (Homo sapiens, UniProt O14939, S757A); experiment: as above; type: biochemical; details: 300 nM
How it was run: as §1

[4] = target: T2, PLD1 (Homo sapiens, UniProt Q13393); details: inhibiting PLD1 in the tumor microenvironment ref Chen, Hongu et al. 2012; cited from earlier work
T2 sequence (Q13393 1-1074): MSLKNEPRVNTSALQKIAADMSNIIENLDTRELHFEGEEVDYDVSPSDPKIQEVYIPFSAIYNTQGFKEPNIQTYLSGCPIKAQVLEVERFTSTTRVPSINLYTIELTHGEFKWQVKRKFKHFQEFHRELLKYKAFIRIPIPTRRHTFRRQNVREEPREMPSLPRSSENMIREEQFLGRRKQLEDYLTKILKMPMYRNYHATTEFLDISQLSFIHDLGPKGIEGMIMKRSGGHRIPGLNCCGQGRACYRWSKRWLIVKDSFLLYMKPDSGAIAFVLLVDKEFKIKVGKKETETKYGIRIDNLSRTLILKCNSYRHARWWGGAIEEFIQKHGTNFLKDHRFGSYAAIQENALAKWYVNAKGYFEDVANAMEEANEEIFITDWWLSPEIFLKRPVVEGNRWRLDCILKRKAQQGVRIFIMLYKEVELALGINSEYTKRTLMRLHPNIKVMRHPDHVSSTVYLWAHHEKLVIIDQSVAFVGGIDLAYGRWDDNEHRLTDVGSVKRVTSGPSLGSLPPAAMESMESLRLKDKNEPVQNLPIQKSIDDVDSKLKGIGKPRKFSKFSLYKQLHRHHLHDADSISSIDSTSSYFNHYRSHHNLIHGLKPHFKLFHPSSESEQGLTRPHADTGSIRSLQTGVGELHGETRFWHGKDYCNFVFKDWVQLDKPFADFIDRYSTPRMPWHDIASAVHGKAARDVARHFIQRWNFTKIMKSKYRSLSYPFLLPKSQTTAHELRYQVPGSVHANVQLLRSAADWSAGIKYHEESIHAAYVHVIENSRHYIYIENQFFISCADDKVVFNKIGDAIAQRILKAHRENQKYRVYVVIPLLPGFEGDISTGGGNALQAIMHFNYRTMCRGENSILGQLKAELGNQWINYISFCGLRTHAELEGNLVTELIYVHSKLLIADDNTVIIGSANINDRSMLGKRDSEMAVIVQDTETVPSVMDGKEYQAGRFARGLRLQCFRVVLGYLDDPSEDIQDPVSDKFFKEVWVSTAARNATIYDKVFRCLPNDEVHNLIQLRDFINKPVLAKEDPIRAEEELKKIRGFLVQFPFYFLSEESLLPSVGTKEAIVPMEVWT

[5] = in vivo ref Monovich, Mugrage et al. 2007; cited from earlier work
[6] = target: T2, PLD1; experiment: Phospholipase; type: biochemical
[7] = target: T1, recombinant PLD2; experiment: Enzyme inhibition kinetics with purified recombinant PLD2; type: biochemical; details: 300 nM inhibitor; for Effect on Km / Effect on Vmax / Type of inhibition (Lineweaver Burk plot): increasing PC
How it was run: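 Purified full-length PLD2 was expressed in Sf21 insect cells with a baculovirus system and enriched on TALON matrix. Two assay formats were used. In one, increasing enzyme amounts, untreated or with 300 nM inhibitor, were run with fixed PC at 3.5 mM. In the other, fixed enzyme, ± 300 nM inhibitor, was run with increasing PC. [3H]-phosphatidylbutanol co-migrating with PBut standards was measured by scintillation counting. Data were plotted as Michaelis-Menten and Lineweaver-Burk plots.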

[8] = tested on: PLD; details: cited from earlier work
[9] = tested on: breast cancer cells (MDA-MB-231); experiment: Cell invasion assay; type: cell-based; details: 300 nM, 700 nM; not in cells overexpressing resistant PLD2 mutants
How it was run: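 PLD2 mutant constructs were overexpressed by transfection. After transfection, cells were harvested and treated with the test compound at 300 or 700 nM for 20 min. Invasion was then run in Matrigel inserts.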

[10] = tested on: PLD2; details: xenograft mice models ref Henkels, Boivin et al. 2013; cited from earlier work
[11] = ref Lewis JA et al, Bioorg Med Chem Lett, 2009

T1 sequence (O14939 whole entry, species assumed): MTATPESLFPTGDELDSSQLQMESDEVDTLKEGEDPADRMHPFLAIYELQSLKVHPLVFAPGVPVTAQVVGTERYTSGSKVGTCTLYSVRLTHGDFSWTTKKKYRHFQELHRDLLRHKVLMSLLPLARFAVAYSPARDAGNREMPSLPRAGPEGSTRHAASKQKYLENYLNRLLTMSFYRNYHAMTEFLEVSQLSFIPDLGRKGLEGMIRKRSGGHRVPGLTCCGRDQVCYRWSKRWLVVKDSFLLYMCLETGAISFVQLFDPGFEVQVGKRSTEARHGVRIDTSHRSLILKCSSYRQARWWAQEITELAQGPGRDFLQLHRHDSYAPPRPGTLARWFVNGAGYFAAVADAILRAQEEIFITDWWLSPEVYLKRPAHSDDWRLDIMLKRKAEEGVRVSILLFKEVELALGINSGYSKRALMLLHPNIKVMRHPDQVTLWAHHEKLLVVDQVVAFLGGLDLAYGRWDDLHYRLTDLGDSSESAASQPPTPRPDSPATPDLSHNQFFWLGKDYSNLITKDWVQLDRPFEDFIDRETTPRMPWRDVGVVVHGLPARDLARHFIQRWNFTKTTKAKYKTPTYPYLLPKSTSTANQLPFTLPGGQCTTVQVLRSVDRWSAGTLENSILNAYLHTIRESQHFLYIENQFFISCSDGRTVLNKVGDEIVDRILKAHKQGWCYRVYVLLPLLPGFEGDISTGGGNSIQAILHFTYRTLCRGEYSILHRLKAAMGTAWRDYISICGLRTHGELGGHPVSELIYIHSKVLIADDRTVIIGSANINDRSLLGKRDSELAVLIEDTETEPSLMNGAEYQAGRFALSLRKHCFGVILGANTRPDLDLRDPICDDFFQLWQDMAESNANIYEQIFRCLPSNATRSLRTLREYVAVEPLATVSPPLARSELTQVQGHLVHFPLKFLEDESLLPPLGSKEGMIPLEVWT
Chain of PLD2 mutants (Homo sapiens, UniProt O14939, S757A) (O14939 whole entry S757A): as the sequence (O14939 whole entry, species assumed) above, with S757A counted along it

O=C(NCCN1CCC(n2c(=O)[nH]c3ccccc32)CC1)c1cc2cc(F)ccc2[nH]1 [FIPI, N-[2-[4-(2,3-dihydro-2-oxo-1H-benzimidazol-1-yl)-1-piperidinyl]ethyl]-5-fluoro-1H-indole-2-carboxamide]
PLD2 inhibition with increasing concentrations of PIP2 [1]: FIPI inhibited the enzyme
Inhibition of lipase activity of the battery of PLD2 mutants ([2]; 300 nM): inhibited most of the mutants
Inhibition of PLD2-S757A lipase activity [3]: resistant
Metastasis and angiogenesis [4]: dampens metastasis and angiogenesis
bioavailability [5]: 18%
half-life in vivo [5]: 5.5 h
IC50 [6]: 30 nM
Competition by increasing enzyme or substrate [7]: not totally competed off
Effect on Km [7]: increase the Km
Effect on Vmax [7]: decreasing the Vmax
Type of inhibition (Lineweaver Burk plot) [7]: mixed-type inhibition
Isoform specificity ([8]; ref Su W et al, Mol Pharmacol, 2009): Dual (PLD1 and PLD2) inhibitor

CC(CN1CCC(n2c(=O)[nH]c3cc(Cl)ccc32)CC1)NC(=O)c1ccc2ccccc2c1 (stereo not shown) [NBOD, N-[2-[4-(5-chloro-2,3-dihydro-2-oxo-1H-benzimidazol-1-yl)-1-piperidinyl]-1-methylethyl]-2-naphthalenecarboxamide]
Isoform specificity [8, 11]: PLD1 inhibitor

O=C(NCCN1CCC2(CC1)C(=O)NCN2c1cccc(F)c1)c1ccc2ccccc2c1 [NFOT, N-[2-[1-(3-Fluorophenyl)-4-oxo-1,3,-8-triazaspiro[4,5]dec-8-yl]ethyl]-2-naphthalenecarboxamide]
PLD2 inhibition with increasing concentrations of PIP2 [1]: enzyme activity was regained back
Inhibition of PLD2-H158Q, Y165F, L173A, R210/212A, F244N/L245/L246A, S648A and S757A lipase activity ([2]; 300 nM): demonstrated resistance
Inhibition of PLD2-R210A/R212A, F244N/L245/L246A, S648A and S757A lipase activity ([2]; range of inhibitor concentrations, Figure 5): partially resistant to inhibition
Cell invasion of cancer cells [9]: prevents cell invasion
Effect on Km [7]: increase the Km
Effect on Vmax [7]: decreasing the Vmax
Type of inhibition (Lineweaver Burk plot) [7]: mixed-type inhibition
Isoform specificity ([8]; ref Lavieri RR et al, J Med Chem, 2010): PLD2 inhibitor

O=C(NCCN1CCC2(CC1)C(=O)NCN2c1ccccc1)c1ccc2ccccc2c1 [NOPT, N-[2-(4-oxo-1-phenyl-1,3,8-triazaspiro[4,5]dec-8-yl)ethyl]-2-naphthalenecarboxamide]
Tumor metastasis and cell invasion [10]: inhibited tumor metastasis and cell invasion
Isoform specificity [8, 11]: PLD2 inhibitor

C[C@@H](CN1CCC(n2c(=O)[nH]c3cc(Br)ccc32)CC1)NC(=O)[C@@H]1C[C@H]1c1ccccc1 [RBPC, (1R,2R)-N-([S]-1-{4-[5-bromo-2-oxo-2,3-dihydro-1H-benzo(d)imidazol-1-yl]piperidin-1-yl}propan-2-yl)-2-phenylcyclopropanecarboxamide]
Inhibition of PLD activity in PLD1 overexpressed samples ([6]; Figure 1): did not efficiently inhibit PLD activity
Isoform specificity [8, 11]: PLD1 inhibitor

From paper PMC4312721 (Biochimica et biophysica acta, 2014)
